ChEMBL document CHEMBL1135786, “Anti-AIDS agents 49. Synthesis, anti-HIV, and anti-fusion activities of IC9564 analogues based on betulinic acid” (J Med Chem, 2002)

What was measured:
Format in all cases: functional, organism-based
[1] = test system: Human immunodeficiency virus 1; assay: Anti HIV-1 activity against the virus NL4-3 using MAGI assay; conditions: Human immunodeficiency virus 1, MAGI
In short: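 HeLa-CD4/CCR5/β-gal indicator cells seeded at 10 000/well, grown 1 day in DMEM with G418 (500 µg/mL) and hygromycin (250 µg/mL). Infected with virus dilutions in presence of graded compound concentrations, 2 days at 37 °C. Fixed (1% formaldehyde, 0.2% glutaraldehyde), X-gal stained (0.4 mg/mL). Blue (Tat-expressing) cells counted; EC50 = concentration halving infected-cell number.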

[2] = test system: Human immunodeficiency virus 1; assay: Anti HIV-1 activity against the virus NL4-3 using fusion assay
In short: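 COS cells (10⁶) electroporated (950 µF, […]) with 2 µg vector expressing HIV-1 NL4-3 envelope, cultured 1 day. Then 10⁴ transfected cells mixed with 7 × 10⁴ MOLT-4 cells. Graded compound concentrations added, 24 h at 37 °C. Multinucleated syncytia counted microscopically over entire well; EC50 from syncytium inhibition.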

[3] = test system: Human immunodeficiency virus 1; assay: Anti HIV-1 activity against infected H9 lymphocyte cells; conditions: Human immunodeficiency virus 1, H9
In short: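 HIV-1 acutely infected H9 lymphocytes cultured with the test agent; EC50 (µM) reported.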

Q: For C=C(C)[C@@H]1CC[C@]2(C(=O)NCCCCCCCCCCC(=O)N[C@@H](CC(C)C)C(=O)OC)CC[C@]3(C)[C@H](CC[C@@H]4[C@@]5(C)CC[C@H](O)C(C)(C)[C@@H]5CC[C@]43C)[C@@H]12, which EC50 [1] is on record?
A: > 32 µM

Q: And the EC50 [2]?
A: > 26 µM

Q: Which EC50 [1] does the source give for C=C(C)[C@@H]1CC[C@]2(C(=O)NCCCCCCCC(=O)N[C@@H](CC(C)C)C(=O)O)CC[C@]3(C)[C@H](CC[C@@H]4[C@@]5(C)CC[C@H](O)C(C)(C)[C@@H]5CC[C@]43C)[C@@H]12 here?
A: 1.38 µM

Q: And the EC50 [2]?
A: 1.1 µM

Q: What does the source list for C=C(C)[C@@H]1CC[C@]2(C(=O)NCCCCCCCC(=O)OC)CC[C@]3(C)[C@H](CC[C@@H]4[C@@]5(C)CC[C@H](OC(C)=O)C(C)(C)[C@@H]5CC[C@]43C)[C@@H]12?
A: EC50 [1]: 29.1 µM; EC50 [2]: > 31 µM

Q: Which results are given for C=C(C)[C@@H]1CC[C@]2(C(=O)N[C@@H](CC(C)C)C(=O)OC)CC[C@]3(C)[C@H](CC[C@@H]4[C@@]5(C)CC[C@H](OC(C)=O)C(C)(C)[C@@H]5CC[C@]43C)[C@@H]12?
A: EC50 [1]: > 40 µM; EC50 [2]: > 32 µM

Q: Which EC50 [1] does the source give for C=C(C)[C@@H]1CC[C@]2(C(=O)NCCCCCCCC(=O)N[C@@H](CC(C)C)[C@H](O)CC(=O)O)CC[C@]3(C)[C@H](CC[C@@H]4[C@@]5(C)CC[C@H](O)C(C)(C)[C@@H]5CC[C@]43C)[C@@H]12 here?
A: 0.4 µM

Q: And the EC50 [2]?
A: 0.66 µM

Q: CC(C)C[C@H](NC(=O)CCCCCCCNC(=O)[C@]12CC[C@@H](C(C)C)[C@@H]1[C@H]1CC[C@@H]3[C@@]4(C)CC[C@H](O)C(C)(C)[C@@H]4CC[C@@]3(C)[C@]1(C)CC2)[C@H](O)CC(=O)O was tested. Which EC50 [1] did it give?
A: 0.33 µM

Q: And the EC50 [2]?
A: 0.4 µM

Q: What does the source list for C=C(C)[C@@H]1CC[C@]2(C(=O)NCCCCCCCCCCC(=O)N[C@@H](CC(C)C)C(=O)O)CC[C@]3(C)[C@H](CC[C@@H]4[C@@]5(C)CC[C@H](O)C(C)(C)[C@@H]5CC[C@]43C)[C@@H]12?
A: EC50 [1]: 0.46 µM; EC50 [2]: 0.33 µM

Q: For C=C(C)[C@@H]1CC[C@]2(C(=O)NCCCCCCCC(=O)N[C@@H](CC(C)C)C(=O)OC)CC[C@]3(C)[C@H](CC[C@@H]4[C@@]5(C)CC[C@H](O)C(C)(C)[C@@H]5CC[C@]43C)[C@@H]12, which EC50 [1] is on record?
A: 0.52 µM

Q: What about the EC50 [2] of the same compound?
A: 0.86 µM

Q: Which results are given for CC(=O)O[C@H]1CC[C@]2(C)[C@H]3CC[C@@H]4[C@H]5[C@H](C(C)C)CC[C@]5(C(=O)NCCCCCCCC(=O)N[C@@H](CC(C)C)[C@H](O)CC(=O)OCc5ccccc5)CC[C@@]4(C)[C@]3(C)CC[C@H]2C1(C)C?
A: EC50 [1]: > 28 µM; EC50 [2]: > 22 µM

Q: How did the EC50 [1] turn out when Cc1cn([C@H]2C[C@H](N=[N+]=[N-])[C@@H](CO)O2)c(=O)[nH]c1=O [ZIDOVUDINE] was run?
A: 0.075 µM

Q: What about the EC50 [2] of the same compound?
A: > 75 µM

Q: For C=C(C)[C@@H]1CC[C@]2(C(=O)N[C@@H](CC(C)C)C(=O)O)CC[C@]3(C)[C@H](CC[C@@H]4[C@@]5(C)CC[C@H](O)C(C)(C)[C@@H]5CC[C@]43C)[C@@H]12, which EC50 [2] is on record?
A: 5.48 µM

Q: What about the EC50 [3] of the same compound?
A: 3.22 µM

Q: For C=C(C)[C@@H]1CC[C@]2(C(=O)NCCC(=O)N[C@@H](CC(C)C)C(=O)OC)CC[C@]3(C)[C@H](CC[C@@H]4[C@@]5(C)CC[C@H](O)C(C)(C)[C@@H]5CC[C@]43C)[C@@H]12, which EC50 [1] is on record?
A: > 38 µM

Q: And the EC50 [2]?
A: 7.63 µM

Q: For C=C(C)[C@@H]1CC[C@]2(C(=O)NCCCCCCCCCCC(=O)O)CC[C@]3(C)[C@H](CC[C@@H]4[C@@]5(C)CC[C@H](O)C(C)(C)[C@@H]5CC[C@]43C)[C@@H]12, which EC50 [1] is on record?
A: 0.7 µM

Q: And the EC50 [2]?
A: 0.31 µM

Q: C=C(C)[C@@H]1CC[C@]2(C(=O)NCCC(=O)OC)CC[C@]3(C)[C@H](CC[C@@H]4[C@@]5(C)CC[C@H](OC(C)=O)C(C)(C)[C@@H]5CC[C@]43C)[C@@H]12 was tested. Which EC50 [1] did it give?
A: 26.7 µM

Q: What about the EC50 [2] of the same compound?
A: 21.4 µM

Q: C=C(C)[C@@H]1CC[C@]2(C(=O)NCCC(=O)N[C@@H](CC(C)C)C(=O)O)CC[C@]3(C)[C@H](CC[C@@H]4[C@@]5(C)CC[C@H](O)C(C)(C)[C@@H]5CC[C@]43C)[C@@H]12 was tested. Which EC50 [1] did it give?
A: > 39 µM

Q: And the EC50 [2]?
A: > 31 µM

Q: How did the EC50 [1] turn out when C=C(C)[C@@H]1CC[C@]2(C(=O)NCCC(=O)O)CC[C@]3(C)[C@H](CC[C@@H]4[C@@]5(C)CC[C@H](O)C(C)(C)[C@@H]5CC[C@]43C)[C@@H]12 was run?
A: > 47 µM

Q: What about the EC50 [2] of the same compound?
A: > 38 µM

Q: Which results are given for C=C(C)[C@@H]1CC[C@]2(C(=O)NCCCCCCCCCCC(=O)OC)CC[C@]3(C)[C@H](CC[C@@H]4[C@@]5(C)CC[C@H](OC(C)=O)C(C)(C)[C@@H]5CC[C@]43C)[C@@H]12?
A: EC50 [1]: 10.2 µM; EC50 [2]: > 29 µM
